mABHD4 FP: inhibitors of mouse ABHD4 | 0.54% of 370,000 active | inhibition, % at 8.92 µM | Q8VD66 | purified mABHD4, FP-Rh probe fluorescence polarization;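 active = inhibition exceeding the mean over every tested compound plus 3 SD, cut at about 30% in these data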;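 note: 0% = plate median of compound wells and 100% = S159A mutant with DMSO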
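assay system = mABHD4 protein | compound dosing = single nominal dose of 8.92 µM, 0.89% DMSO final | read-out basis = percent inhibition of probe binding, normalized to plate controls | schedule = Enzyme–compound pre-incubation 45 min, then probe 60 min, both 25 °C | detection = fluorescence polarization, excitation 525 nm, emission 598 nm, BODIPY TMR filters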
TCR CD3 inh: blocks the human TCR-CD3 interaction | TAMRA-labeled TCR probe fluorescence, biochemical | inhibition, % at 9.4 µM | 0.37% of 360,000 active | AID 651800; in the data active = inhibition above about 19%;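 note: recombinant mutant TCR 2C K166C tagged with TAMRA read by polarization; 0% = receptor in buffer alone and 100% = receptor with positive control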
HTRA1 inhibitor: inhibitors of human serine peptidase HTRA1 | 0.5% of 340,000 active | Q92743 | recombinant HTRA1, FP-rhodamine activity-based probe, fluorescence polarization | inhibition, % at 5.96 µM; in the data active = inhibition above about 36%;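 note: 0% = enzyme with DMSO and 100% = wells lacking enzyme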
SIAE primary: blocks human sialic acid acetylesterase; Q9HAT2; SIAE FP-Rh probe binding, fluorescence polarization; inhibition, % at 9.66 µM; 0.69% of 370,000 active;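 active = inhibition above a cutoff: mean of compounds within the control limits plus 3 SD of those, cut at about 17% in these data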;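 note: 0% = plate median of compound wells and 100% = probe without SIAE protein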
PAD4 inh: PAD4 (human) enzyme inhibition; AID 485272; 0.41% of 330,000 active; Q9UM07; recombinant PAD4, RCA probe fluorescence polarization; inhibition, % at 6.36 µM;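 active = percent inhibition above a cutoff equal to the mean of all tested compounds plus 3 SD, cut at about 15% in these data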;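 note: 0% = PAD4 with RCA probe and DMSO and 100% = probe without PAD4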
Target sequence (Q9UM07 whole entry, looked up): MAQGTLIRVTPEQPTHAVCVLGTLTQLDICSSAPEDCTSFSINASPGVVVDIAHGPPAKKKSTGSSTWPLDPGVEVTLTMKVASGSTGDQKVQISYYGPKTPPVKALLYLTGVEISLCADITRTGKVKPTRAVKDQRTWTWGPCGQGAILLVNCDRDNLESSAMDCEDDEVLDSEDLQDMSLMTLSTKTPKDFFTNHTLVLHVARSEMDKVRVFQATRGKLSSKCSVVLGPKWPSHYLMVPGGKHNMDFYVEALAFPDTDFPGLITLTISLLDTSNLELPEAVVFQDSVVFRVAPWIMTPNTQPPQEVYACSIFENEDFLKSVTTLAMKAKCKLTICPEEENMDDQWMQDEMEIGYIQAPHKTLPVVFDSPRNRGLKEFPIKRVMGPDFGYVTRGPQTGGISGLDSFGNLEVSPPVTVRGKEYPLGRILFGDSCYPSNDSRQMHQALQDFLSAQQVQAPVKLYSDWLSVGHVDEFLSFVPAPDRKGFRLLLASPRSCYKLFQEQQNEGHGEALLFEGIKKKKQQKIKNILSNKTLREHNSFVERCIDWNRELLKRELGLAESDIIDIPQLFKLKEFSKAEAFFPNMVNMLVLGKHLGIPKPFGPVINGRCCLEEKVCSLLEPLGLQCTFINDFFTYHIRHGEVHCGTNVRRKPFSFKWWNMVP
TDP2 absorb: TDP2 (human) inhibition, absorbance primary screen; O95551; recombinant TDP2, T5PNP hydrolysis, p-nitrophenol absorbance 415 nm; inhibition, % at 12.8 µM; 0.34% of 370,000 active;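 active = inhibition above the mean of all tested compounds plus 3 SD, set per campaign, cut at about 25% in these data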;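 note: 0% = DMSO with enzyme and 100% = buffer with substrate but no TDP2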
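Assay system: recombinant human TDP2 / Reagent: T5PNP substrate at 5 mM, a TopII-DNA adduct mimic / Measured by: epi absorbance from released p-nitrophenol / Evaluation: % inhibition relative to enzyme-containing and enzyme-free wells / Control set: enzyme-free and DMSO wells / Replicates: each compound tested once, singlicate / Schedule: enzyme reaction with compound for 2 h at 37 °C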
SIAE inh conf: confirmation of human SIAE inhibitors; shares compounds with SIAE primary; SIAE FP-Rh activity-based probe, fluorescence polarization; inhibition, % at 9.66 µM; 13% of 2,300 active;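 active = mean inhibition of the replicates above the hit cutoff set in the primary screen, cut at about 17% in these data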;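 note: 0% = SIAE with DMSO and probe and 100% = probe without SIAE; inhibitors lower polarization as more probe stays unbound to SIAE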
An asterisk follows results filed as active; nt = not tested or not shown. Compounds with a hit are over-represented: about 2% of the library has one in this group of screens.

SMILES	mABHD4 FP	TCR CD3 inh	HTRA1 inhibitor	SIAE primary	PAD4 inh	TDP2 absorb	SIAE inh conf
COc1cc(CNc2ccc(N3CCOCC3)cc2)ccc1OCC(=O)NC(C)(C)C	17	5	10	19*	-4	7	5
COC(=O)c1cc(C(c2ccccc2O)C2CCC(C)(C)O2)n2ccccc12 (centres undefined)	1	nt	nt	-3	nt	1	nt
CCCCc1ccc(NC(=S)Nc2ccc(Nc3ccc(OC)cc3)cc2)cc1	25	-5	31	27*	3	7	13
COCCCn1c(C)cc(C(=O)COC(=O)CCc2nc3ccccc3c(=O)[nH]2)c1C	-3	3	nt	9	-2	8	nt
Cc1cccc(C(=O)NCC(=O)NC(C)CCc2ccccc2)c1 (centres undefined)	-3	7	-4	20*	1	-7	-1
COc1ccc(-c2nc(C)sc2CC(=O)O)cc1OC	4	4	-1	18*	-4	-9	4
O=S(=O)(/N=S1\CC=CCN1S(=O)(=O)c1ccccc1)c1ccccc1 (centres undefined)	-4	-8	-4	20*	nt	1	2
COc1ccccc1OCCNC(=O)Nc1ccc(Br)cc1	0	-3	-11	18*	-6	-2	1
Cc1[nH]c(C)c(S(=O)(=O)NCc2ccco2)c1C(=O)N1CCCCC1	2	0	8	19*	1	15	11
CCN(CC)c1ccc(/C=N/NC(=O)c2nnn(-c3nonc3N)c2C(C)C)c(O)c1	18	-5	35	17*	8	-21	5
CC(C)(C)C(=O)N1CCN(c2nc3ccc(Cl)cc3s2)CC1	-3	1	-8	18*	4	-15	-2
Cc1ncoc1C(=O)N1CCCC(C(=O)c2ccc(C(F)(F)F)cc2)C1 (centres undefined)	3	-9	1	-11	1	-7	nt
CC1(C)c2ssc(=S)c2-c2ccccc2N1C(=O)CSC1=NCCS1	-1	-2	8	5	6	15	nt
COc1cccc2c1O/C(=N\O)C(C(=O)Nc1cccc(Br)c1)C2 (centres undefined)	-9	-1	-31	-8	nt	-16	nt
COc1cc(OC)c(NC(=O)c2cc(S(=O)(=O)N3CCOCC3)cn2C)cc1Cl	-4	11	-6	3	-1	-5	nt
NCCCCCNC(=O)c1nc[nH]c1C(=O)NCC(=O)OCc1ccccc1	0	3	2	2	-1	-11	nt
N#Cc1c(/N=C/c2cccs2)sc2c1CCCCC2	4	-1	-1	4	-3	3	nt
Cc1sc2ncnc(N3CCC(C(=O)Nc4nc(-c5cccs5)cs4)CC3)c2c1C	-2	3	-9	-4	3	-6	nt
CC(Sc1ccc2c(c1)OCCO2)C(=O)Nc1ccc(N2CCOCC2)cc1 (centres undefined)	-6	-1	7	8	4	-4	nt
Cc1ccc(C(=O)NCC(=O)NCC(=O)OCc2ccc(F)cc2)cc1	6	-1	3	0	5	-7	nt
CCC(C)(C)NC(=O)C(c1cccc(OC)c1OC)N(C(=O)CCC(=O)Nc1cc(C)on1)C(C)C (centres undefined)	8	1	0	1	-6	1	nt
Cc1ccc(/C(O)=C2\C(=O)C(=O)N(CCCN3CCOCC3)C2c2ccccc2F)cc1 (centres undefined)	-1	6	3	2	nt	-3	nt
CC(C(=O)O/N=C(\N)c1cccnc1)c1ccc([N+](=O)[O-])cc1 (centres undefined)	3	6	-8	1	2	2	nt
Cc1ccc(NC(=S)NNS(=O)(=O)c2ccc3ccccc3c2)cc1Cl	-5	-9	-7	18*	0	-5	4
COc1ccc(C=Nn2c(-c3ccccc3F)n[nH]c2=S)cc1OCc1ccccc1	-18	nt	nt	0	nt	5	nt
SMILES	mABHD4 FP	TCR CD3 inh	HTRA1 inhibitor	SIAE primary	PAD4 inh	TDP2 absorb	SIAE inh conf
COc1ccc(C(=O)NCCN=C2NS(=O)(=O)c3ccccc32)cc1	2	-4	2	-5	-1	3	nt
COc1cc(C(=S)N2CCCCC2)ccc1OCC(=O)N1CCCC1	5	7	5	2	2	5	nt
CCn1c(CSc2nnc(C)n2-c2ccccc2)nc2cc(S(=O)(=O)N(C)C)ccc21	7	0	13	0	3	8	nt
CN1CCN(C2=C(NS(=O)(=O)c3ccccc3)C(=O)c3ccccc3C2=O)CC1	nt	nt	3	nt	1	nt	nt
Cc1cn([C@H]2C[C@H](O)[C@@H](CNC(=O)[C@H](N)C3CC3)O2)c(=O)[nH]c1=O	-3	5	6	5	nt	-1	nt
Cc1nn(Cc2ccc(Cl)cc2Cl)c(C)c1NC(=O)c1nc2n(n1)C(C(F)F)CC(C)N2 (centres undefined)	6	-5	0	31*	nt	7	2
Cc1ccc(-c2cc(-c3ccco3)c3c(N)c(C(=O)NN)oc3n2)cc1	15	16	25	28*	4	9	45*
COc1ccc(OC(=O)Nc2ccccc2)cc1	5	2	-3	19*	-1	2	2
O=C(NC1CC1)c1cccc(S(=O)(=O)Nc2ccccc2F)c1	-2	9	1	17*	-3	0	-3
CCc1ccc(C(=O)NNc2ccc(F)cc2F)cc1	5	-3	-2	-2	-4	-4	nt
COC(=O)C1=C(C(=O)OC)C2(OC1c1ccccc1C)C(=O)c1ccccc1C2=O (centres undefined)	-3	2	-5	19*	0	8	-7
NNc1nc2c(-c3cccc(C(F)(F)F)c3)nnn2c2ccccc12	15	2	-22	22*	nt	-1	-10
CCOc1ccc(Cl)cc1/C=C1/C(=O)ON=C1C	5	0	1	18*	5	-4	1
COC(=O)C1=CO[C@@H](O[C@@H]2O[C@H](CO)[C@@H](O)[C@H](O)[C@H]2O)C2C1C=C[C@@]2(O)CO (some centres undefined)	6	3	5	-3	3	13	nt
COc1ccc(Cl)cc1NC(=S)NCCc1ccc(S(N)(=O)=O)cc1	-3	5	-6	36*	3	-7	2
CC(OC(=O)C1CCN(S(=O)(=O)c2ccc(Cl)cc2)CC1)C(=O)NC1CCCCC1C (centres undefined)	2	4	-4	19*	-3	-13	-2
CC(Sc1ccc(Cl)cc1)C(=O)NCC(c1ccco1)N1CCCCC1 (centres undefined)	-4	-2	-11	63*	-9	10	-2
O=C(NCc1ccc2c(c1)OCO2)C(=O)NCC1OCCN1S(=O)(=O)c1ccc(Br)cc1 (centres undefined)	-10	0	-5	-2	1	-2	nt
O=c1c(Cc2c(F)cccc2Cl)c(O)ccn1CCc1c[nH]c2ccccc12	3	-2	-1	23*	1	-8	5
COc1ccccc1CCC(=O)OCC(=O)N1c2ccccc2NC(=O)C1(C)C	0	-4	-4	21*	0	-7	0
